Measured values reported in ChEMBL document CHEMBL1143320, “Benzyldihydroxyoctenone, a novel anticancer agent, induces apoptosis via mitochondrial-mediated pathway in androgen-sensitive LNCaP prostate cancer cells” (Bioorg Med Chem Lett, 2009).
Activity calls are given as the source filed them.

Key:
Type in all cases: functional, cell-based
[1] = system: LNCaP; assay: Cell cycle arrest in human LNCAP cells assessed as accumulation at subG1 phase at 30 uM by flow cytometry; details: TDE = time-dependent effect
Procedure, shortened: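 LNCaP cells exposed for various times, then fixed nuclei stained with propidium iodide. DNA content read by flow cytometry, 10,000 nuclei per sample. Sub-G1 fraction reported as means ± SD of three separate experiments.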

[2] = system: LNCaP; assay: Induction of apoptosis in human LNCAP cells assessed as DNA fragmentation at 30 uM by TUNEL assay
Procedure, shortened: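 Cells were treated for the indicated times, then fixed and permeabilized. They were stained with fluorescent TUNEL reagent and analysed by flow cytometry for DNA fragmentation.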

[3] = system: LNCaP; assay: Induction of apoptosis in human LNCAP cells assessed as procaspase-3 cleavage at 30 uM after 24 hrs by Western blot
Procedure, shortened: (§1)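 Cells were treated for various times and total cell lysates prepared. Lysates were resolved on 8–14% polyacrylamide gels and immunoblotted with an antibody to each protein, with b-actin as internal control.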

[4] = system: LNCaP; assay: Induction of apoptosis in human LNCAP cells assessed as decrease in procaspase-8 expression at 30 uM after 24 hrs by Western blot; procedure, shortened: as §1
[5] = system: LNCaP; assay: Induction of apoptosis in human LNCAP cells assessed as decrease in procaspase-9 expression at 30 uM after 24 hrs by Western blot; procedure, shortened: as §1
[6] = system: LNCaP; assay: Induction of apoptosis in human LNCAP cells assessed as procaspase-8 cleavage at 30 uM by Western blot; details: TDE = time-dependent effect; procedure, shortened: as §1
[7] = system: LNCaP; assay: Induction of apoptosis in human LNCAP cells assessed as PARP cleavage at 30 uM after 24 hrs by Western blot; procedure, shortened: as §1
[8] = system: LNCaP; assay: Induction of apoptosis in human LNCAP cells assessed as increase in mitochondrial cytochrome C release at 30 uM after 24 hrs by Western blot; procedure, shortened: as §1
[9] = system: LNCaP; assay: Induction of apoptosis in human LNCAP cells assessed as decrease in Bcl2 levels at 30 uM after 48 hrs by Western blot; procedure, shortened: as §1
[10] = system: LNCaP; assay: Induction of apoptosis in human LNCAP cells assessed as decrease in Bcl-XL levels at 30 uM after 24 hrs by Western blot; procedure, shortened: as §1
[11] = system: LNCaP; assay: Induction of apoptosis in human LNCAP cells assessed as inhibition of AR protein expression at 30 uM by Western blot; details: TDE = time-dependent effect
[12] = system: LNCaP; assay: Induction of apoptosis in human LNCAP cells assessed as inhibition of PSA protein expression at 30 uM by Western blot; details: TDE = time-dependent effect
[13] = system: LNCaP; assay: Induction of apoptosis in human LNCAP cells assessed as inhibition of DHT-induced AR protein expression at 30 uM after 24 hrs by Western blot
Procedure, shortened: (§2)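 LNCaP cells were grown 48 h in RPMI 1640 with 10% FBS, then exposed 24 h to compound given in ethanol. This was followed by 2 h with or without DHT (0.1 and 1 nM). Lysate protein was measured by BCA, run on SDS–PAGE and blotted to nitrocellulose. Blots were probed with primary and peroxidase-conjugated secondary antibodies, with chemiluminescent detection.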

[14] = system: LNCaP; assay: Induction of apoptosis in human LNCAP cells assessed as inhibition of DHT-induced PSA protein expression at 30 uM after 24 hrs by Western blot; procedure, shortened: as §2
[15] = system: LNCaP; assay: Induction of apoptosis in human LNCAP cells assessed as inhibition of AR mRNA transcription at 30 uM after 24 hrs by RT-PCR
Procedure, shortened: (§3)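 Cells were treated as for the blots (24 h compound, then DHT 1.0 nM or none). Total RNA (2 µg) was reverse-transcribed and AR and PSA were quantified by real-time PCR. Relative levels were calculated by the comparative threshold cycle method, with GAPDH as housekeeping gene.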

[16] = system: LNCaP; assay: Induction of apoptosis in human LNCAP cells assessed as inhibition of AR mRNA transcription at 30 uM after 24 hrs by RT-PCR in presence of DHT; procedure, shortened: as §3
[17] = system: LNCaP; assay: Induction of apoptosis in human LNCAP cells assessed as inhibition of PSA mRNA transcription at 30 uM after 24 hrs by RT-PCR; procedure, shortened: as §3
[18] = system: LNCaP; assay: Induction of apoptosis in human LNCAP cells assessed as inhibition of PSA mRNA transcription at 30 uM after 24 hrs by RT-PCR in presence of DHT; procedure, shortened: as §3

Measured: Activity

C/C=C(\Cc1ccccc1)C(=O)CC(O)CCO (stereo not drawn)
active: [1] tde | [2] | [3] | [4] | [5] | [6] tde | [7] | [8] | [9] | [10] | [11] tde | [12] tde | [13] | [14] | [15] | [16] | [17] | [18]
